Measurements from the EternaBench riboswitch data.

Test system: MS2 coat protein
Assay: apparent Kd, MS2 coat protein; higher = weaker binding; RNA-MaP array; FMN 200 µM where present
Method in brief: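 Binding was read on Illumina sequencing-chip clusters where stalled E. coli RNA polymerase had transcribed each design. A titration of SNAP-549-labelled MS2 coat protein began at 0.7 or 1.5 nM and doubled to 3 µM, once without ligand and once with constant ligand, in 100 mM Tris-HCl pH 7.5, 80 mM KCl, 4 mM MgCl2, BSA, DTT, yeast tRNA and Tween-20. The apparent Kd is the median of filtered per-cluster binding-curve fits, based on green signal normalised to red-channel RNA signal and control-cluster median Fmax.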

[1] = designed as: OFF switch for flavin mononucleotide, no ligand
[2] = ligand present: flavin mononucleotide, designed as: OFF switch for flavin mononucleotide
[3] = designed as: ON switch for flavin mononucleotide, no ligand
[4] = ligand present: flavin mononucleotide, designed as: ON switch for flavin mononucleotide

Sequence | apparent Kd [1] [µM] | apparent Kd [2] [µM] | apparent Kd [3] [µM] | apparent Kd [4] [µM]
CUUGUACAUGAGGAUCACCCAUGUUAGGAUAUCUCGCCGUCGGCUUGCCGACGGUAUUAGAGAAGGGACUAGGG | 0.0354 | 0.0395 |  | 
AGCACGAAAGUGCAACGAUGUAGCAGAAGGACAUGAGGAUCACCCAUGUAACGAGUAACUCGAAUGUAGGAUAUGCUACAUCGA | 0.025 | 0.157 |  | 
GGAGCACACAUUAACAUGAGGAUCACCCAUGUCAAAAGACAUGAGGAUAUGGAUCCGAAAAGGAUCCAGAAGGCAUGGAGCUCC |  |  | 0.169 | 0.0105
GUAUAUCACUAAGGAUAUCUGUAAUAUGUUGAAACAUGAGGAUCACCCAUGUUCAUGUAUUUAUAGGAGAAGGUAGAGAUAUAC |  |  | 0.00434 | 0.00415
CGUAUCGUAAGAGGAUAUAUGAGUCCUACAUGAGGAUCACCCAUGUAGGUGAUCUAACGAGAUUAGUAGAAGGCUUACGAUACG |  |  | 0.0143 | 0.00796
AAGUAUAGAGGAUAUAGUAAGUACUACAUGAGGAUCACCCAUGUUCUUCAUUACGUAUUUCUAGAAGGCUGAUAAA | 0.376 | 0.581 |  | 
UUCAGCUCGUGAGGAUAUACAACACUGCUUCGGCAGUGUAUUAAGAUCACAUGAGGAUCACCCAUGUAGAAGGCACGAGCUGAU | 0.0148 | 0.29 |  | 
AAUUAUAUACAGAAGGAGUUAUAUUGAGUAUUACUAGGAUAUGUUCACAUGAGGAUCACCCAUGUCAUAUUGGGAUUUAUUAUA | 0.0216 | 0.0279 |  | 
GCACUGGAUGUAGGAUAUCAGGACGAUAAGUCCUGAGAAGGACAUGAGGAUCACCCAUGUAACUCAUAACCAGUGCAUAAUAUA | 0.015 | 0.0248 |  | 
CGUUCAGCGAACGAUACGAAUGGACAUGAGGAUCACCCAUGUAGAAGGACAGGAGAAUAACGACUGUAGGAUAUACAUUUAGUG | 0.0411 | 0.0848 |  | 
CCAUGACCGUAAGCGAUUACCACAUGAGGAUCACCCAUGUACAGAAGGCGGACGUCAUUAUGAACCGAGGAUAUGUACCAGGGU | 0.0922 | 0.0121 |  | 
ACCGGGUGUCACGUAUUACCGACAUGAGGAUCACCCAUGUAGGAGGAUAUGCAGACCGAAAUAAAGCAGAAGGCCUACGUUCUC | 0.0106 | 0.0466 |  | 
UAUAUAUAGUAAGGAUAUGUAAUCAUUUUAUAAACAGAAGGUACUGACAUGAGGAUCACCCAUGUUUUAGUGUGGGCAUGUAGA | 0.0864 | 0.141 |  | 
CUCGUGUAAGGAUAUGCGAGCCACGGAAAUAAAACGUGGAGGUAGAAGGUACAUGAGGAUCACCCAUGUAAAAC | 0.0254 | 0.0853 |  | 
UUGUUACAUGAGGAUCACCCAUGUGAGGAUAUGGUUCAGUACUGUCAUGUCGCGUACUCCAGAAGGCACAUGUU | 0.0897 | 0.209 |  | 
UUGGACGUCGUAGGAUAUGUAGGAUAUUCCUACAUGAGGAUCACCCAUGUUGCCAUGGAAGAAGGACAGAAGGACGAUGUCCAU |  |  | 0.253 | 0.00448
GCCUCAUAGUAGAAGGGACUUAGACAGUAAAGUUUAUAGAGGAAAUAACAUGAGGAUCACCCAUGUCAGGAUAUACUAAGAGGC | 0.00742 | 0.00947 |  | 
GUCCGGCUGCCACAGGAUAUACGUGGAUCGACAUGAGGAUCACCCAUGUAUAUCCUAAUAAUUGCGUAGAAGGGUGGUCAGCCGG |  |  | 1.04 | 0.109
UGACGGAGCUGAGGAUAUAACAUGAGGAUCACCCAUGUAAGUCUCCAGGAAACUGGAGACAAUAGUUAGAAGGCAGCUCCGUCA | 0.0146 | 0.0194 |  | 
UAUUUAAUCAUAGGAUAUAGUGUGAAAUUUGGACUAGAAGGAUGUAACAUGAGGAUCACCCAUGUGGUAAGUGGGACACAGUGA |  |  | 0.106 | 0.177
CAAACAACACAGAAGGCCACGAAGUCCAUGGGUGGAGGAUAUGUGUUAGCUCUGACAUGAGGAUCACCCAUGUCUACGUGAGCU |  |  | 0.0055 | 0.00527

Sequence | apparent Kd [1] [µM] | apparent Kd [2] [µM] | apparent Kd [3] [µM] | apparent Kd [4] [µM]
CUUCAGUAAGGAUAUCAGCUUAGGAGGUUGGUAAUGAGAGCUGAGAAGGUACAUGAGGAUCACCCAUGUUAGUU | 0.0203 | 0.033 |  | 
UGUAUUAACGGAGGAUAUCGAUAUCAAACAUGAGGAUCACCCAUGUUGAGGAUCACCCAUGUCCAUGAGAAGGCUGGCGUACUU |  |  | 0.0208 | 0.0206
UUGGUGGUUUCCCGCGCUAAGAUAGGAGAAGGGUGACUGGACAUGAGGAUCACCCAUGUAUCGGCACAGGAUAUCCACAUUAAU |  |  | 0.223 | 0.334
UGUUGUAUUACAGGAUAUCUAUUAUUUUAAUUUAGAGAAGGGUAUUCACAUGAGGAUCACCCAUGUAUAUACGAGGAAGUUGUG |  |  | 0.0529 | 0.0572
CUACCUUAUGAGAAGGCGAUCAUGAAACAUGAUCGAGGAUAUCAUGUAAACAUGAGGAUCACCCAUGUAUGGGUAUUAUGGUAA |  |  | 0.106 | 0.0244
CUGUAGAUAUCAGGAUAUCUAUUUCCUACAUGAGGAUCACCCAUGUAGGUGAUCAGCCAAGUAAAGGAGAAGGGAUAUCUAUAG |  |  | 0.0385 | 0.011
AUUUUAAUGUCAGGAUAUGUUAGUUUAUACAUAGUAGAAGGGAUAAUUAUACUCAUGUACAUGAGGAUCACCCAUGUUAAAUAA |  |  | 0.163 | 0.0981
AUCAGCACGUGAGGAUAUGCGUCACUGCGAAAGCAGUACGGUAAGAUCACAUGAGGAUCACCCAUGUAGAAGGCACGAGCUGAU | 0.0166 | 0.0381 |  | 
CGGGAGCCGAAGGGCGAAAGCCCACAUGAGGAUCACCCAUGUAGAAGGCGGGCCGCAACGCGGCCCGAGGAUAUACAGGCUCCA | 0.00599 | 0.0105 |  | 
AAUCAGUCAGGAUAUCGUUAAUUUAAUUGUUUGUUUUAGUUCGAGAAGGGACAUGAGGAUCACCCAUGUACUCA | 0.0231 | 0.0288 |  | 
GUCGGGUCUCACGCGUCGGUCCACAUGAGGAUCACCCAUGUCAAGGAUAUAGCGUCUUCCGGGCGUUAGAAGGUGACCAUUGGC | 0.0346 | 0.0481 |  | 
UACGCGUAGGAGAAGGGCCCACUAUAGGGUAAGUGCUGUUCUCACAUGAGGAUCACCCAUGUGCGGCAGGAUAUCCACGCGUGC | 0.0116 | 0.0667 |  | 
CAUGAUUGACGAGGAUAUUGUUCUACAUGGCGACGAGAAGGCGUCUGUCACAUGAGGAUCACCCAUGUGAGUCUGGUGAAUGAG | 0.0365 | 0.0334 |  | 
UAAAUCUUGUAAGGAUAUACACGAGAUUCAAGUGUAGAAGGUACUUACAUGAGGAUCACCCAUGUAUACAUGGAUAAUAGAUAU |  |  | 0.211 | 0.0645
AGAUAUAUACAUGAGGAUCACCCAUGUUAAUAGGUGUUUGUCAGAAGGCAUUAUGAGAGAAUUAAUGAGGAUAUGAAGUAUCAU |  |  | 0.0373 | 0.023
GGAGAUACAUGAGGAUCACCCAUGUAGGAUAUCGGGCCCAUAUAUGGCGAAAGCCAUAUAUGGGCCGAGAAGGGCGUACACACC | 0.00763 | 0.00745 |  | 
GGUAAGAUGCAGAAGGUGUUAGCUAGAGCUACGACAUGAGGAUCACCCAUGUACUAGAAACAGUACAAGGAUAUGCAUCUUACC |  |  | 0.0184 | 0.00638
UAUGUCUUUGUGAGGAUAUACUUUGUUUGGUCGUAGUAGAAGGCACAUGAGGAUCACCCAUGUAGAUUUUUGGU | 0.0232 | 0.0361 |  | 
CUUUAUAAUACCUCAUGUACAUGAGGAUCACCCAUGUUAACUAAGGAUAUAUAUAAAUUAAUAAUGUAGAAGGUAGUACUAUUU | 0.0173 | 0.0148 |  | 
UGUUGUAUUACAGGAUAUCUAGUAUUUUUAUAUAGAGAAGGGUAUUCACAUGAGGAUCACCCAUGUAUAUACGAGGAAGUUGUG |  |  | 0.0303 | 0.0322
